Measurements: ChEMBL document CHEMBL3351489, “Design, synthesis, and structure-activity relationships of a series of novel N-aryl-2-phenylcyclopropanecarboxamide that are potent and orally active orexin receptor antagonists” (Bioorg Med Chem, 2014)
≈ marks a conversion by molar mass, not a printed value. Calls of active or inactive are those of the source. No cut-off for these calls is given here.

Experiments:
Orexin receptor type 2 = target: T1, Orexin receptor type 2 (Homo sapiens, UniProt O43614); assay: Displacement of [125I]-Orexin A from human OX2R expressed in CHO cells after 30 mins by topcount analysis; format: cell-based
T1 sequence (O43614 whole entry): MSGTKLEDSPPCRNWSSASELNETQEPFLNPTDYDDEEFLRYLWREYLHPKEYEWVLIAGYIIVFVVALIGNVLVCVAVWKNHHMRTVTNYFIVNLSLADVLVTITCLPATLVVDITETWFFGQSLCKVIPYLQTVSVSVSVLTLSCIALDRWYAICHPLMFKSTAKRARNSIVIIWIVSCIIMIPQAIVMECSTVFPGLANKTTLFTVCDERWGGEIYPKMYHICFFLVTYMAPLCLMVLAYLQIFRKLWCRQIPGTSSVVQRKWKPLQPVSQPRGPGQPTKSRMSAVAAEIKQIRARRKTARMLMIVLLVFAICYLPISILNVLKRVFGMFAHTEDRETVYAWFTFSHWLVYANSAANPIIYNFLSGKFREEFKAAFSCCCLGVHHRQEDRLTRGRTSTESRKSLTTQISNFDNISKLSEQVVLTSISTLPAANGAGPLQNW

[1] = target: T2, Orexin/Hypocretin receptor type 1 (Homo sapiens, UniProt O43613); assay: Displacement of [125I]-Orexin A from human OX1R expressed in CHO cells after 30 mins by topcount analysis; format: cell-based
T2 sequence (O43613 whole entry): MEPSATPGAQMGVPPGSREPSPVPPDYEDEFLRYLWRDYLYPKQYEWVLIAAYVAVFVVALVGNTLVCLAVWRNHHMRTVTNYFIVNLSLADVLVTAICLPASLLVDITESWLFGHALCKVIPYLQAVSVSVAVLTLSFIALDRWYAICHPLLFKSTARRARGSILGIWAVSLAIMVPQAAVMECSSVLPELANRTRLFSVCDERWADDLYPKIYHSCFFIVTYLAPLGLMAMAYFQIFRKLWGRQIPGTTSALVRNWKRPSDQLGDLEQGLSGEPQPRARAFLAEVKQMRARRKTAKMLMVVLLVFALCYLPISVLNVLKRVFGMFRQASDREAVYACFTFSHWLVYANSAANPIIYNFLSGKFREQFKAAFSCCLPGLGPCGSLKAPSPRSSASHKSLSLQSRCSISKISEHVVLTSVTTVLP
In short: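 Membranes from CHO cells expressing human OX1R, […] per well, in 25 mM HEPES pH 7.5 with MgCl2, CaCl2, 0.5% BSA, sodium azide, Tween 20; incubated with [125I]-orexin A 30 min at rt on scintillation plate, washed, counted. Nonspecific binding with excess unlabelled orexin A; % inhibition from DPM; mean of 3 wells, single measurement.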

[2] = Ratio of efflux ratio of permeability in pig LLC-MDR1 cells to efflux ratio of permeability in pig LLC-PK1 cells; format: ADME, cell-based, Sus scrofa
In short: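 LLC-PK1 and MDR1-transfected LLC-PK1 cells grown 5 days on porous inserts (5% CO2, 37 °C). Monolayers preincubated 2 h in HBSS with 10 mM HEPES; compound added apical or basal, 2 h at 37 °C. Receiver side sampled, quantified by LC/MS; Papp from permeated amount, time, initial concentration and membrane area.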

[3] = Aqueous solubility of the compound in PBS at pH 7.4 after 15 mins by HPLC method; format: physicochemical
Mus musculus [4] = assay: Induction of REM sleep in C57BL/6NCrlCrlj mouse at 30 to 100 mg/kg, po up to 3 hrs by EEG/EMG analysis; format: functional, organism-based
In short: (§1)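 Mice with EEG/EMG recording dosed orally (30 or 100 mg/kg, vehicle 10% Cremophor EL, 5% DMSO in saline; n = 7) immediately before lights out. Signals sampled at 128 Hz, 50 Hz filtered; 10-s epochs auto-scored as wake, non-REM or REM, then checked by a blinded observer. Minutes summed hourly and over 3 h; one-way ANOVA with Dunnett versus vehicle.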

Mus musculus [5] = assay: Induction of sleep in po dosed C57BL/6NCrlCrlj mouse assessed as reduction in wakefulness time up to 3 hrs by EEG/EMG analysis; format: functional, organism-based; in short: as §1
Mus musculus [6] = assay: Reduction in locomotor activity in ddY mouse model at 100 mg/kg, po after 1 hr; format: functional, organism-based; design: dose 100 mg/kg
In short: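 Male ddY mice kept on 12-h light/dark cycle; oral 10, 30 or 100 mg/kg (DMSO stock diluted twentyfold in 10% Cremophor EL/saline), n = 8 per dose, vehicle n = 16. Ambulation counted as infrared beam breaks in an open-field box over 1 h after dosing; mean ± SEM, one-way ANOVA with Dunnett versus vehicle.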

Mus musculus [7] = assay: Induction of non-REM sleep in po dosed C57BL/6NCrlCrlj mouse up to 3 hrs by EEG/EMG analysis; format: functional, organism-based; in short: as §1
Mus musculus [8] = assay: Induction of non-REM sleep in C57BL/6NCrlCrlj mouse at 100 mg/kg up to 3 hrs by EEG/EMG analysis; format: functional, organism-based; design: dose 100 mg/kg
In short: (§2)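 Oral dosing immediately before lights out, vehicle 10% Cremophor EL, 5% DMSO in saline (n = 7 per group). EEG/EMG amplified, filtered (50 Hz line), sampled at 128 Hz. Recordings were scored automatically in 10-s epochs as wakefulness, non-REM or REM sleep and checked by a blinded observer. Minutes were summed over 3 h from dosing relative to vehicle, with one-way ANOVA and Dunnett test.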

Mus musculus [9] = assay: Induction of sleep in C57BL/6NCrlCrlj mouse assessed as reduction in wakefulness time at 100 mg/kg up to 3 hrs by EEG/EMG analysis; format: functional, organism-based; design: dose 100 mg/kg; in short: as §2
[10] = Drug uptake in CSF of C57BL/6N mouse at 100 mg/kg, po after 3 hrs; format: ADME, organism-based, Cerebrospinal fluid; design: dose 100 mg/kg, route oral; settings: read-out: Drug uptake
In short: (§3)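 Male C57BL/6N mice given single oral 100 mg/kg (suspension in 0.5% methylcellulose, or saline/Cremophor EL/DMSO 85:10:5). At 1 or 3 h, CSF taken from cisterna magna under pentobarbital, then aortic blood for plasma. Samples protein-precipitated with methanol/acetonitrile plus propranolol internal standard; LC/MS/MS in positive MRM mode, 1/x²-weighted calibration; mean ± SEM.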

[11] = Plasma concentration in C57BL/6N mouse at 100 mg/kg, po after 3 hrs; format: ADME, organism-based; design: dose 100 mg/kg, route oral; in short: as §3
[12] = Plasma concentration in C57BL/6N mouse at 100 mg/kg, po after 1 hr; format: ADME, organism-based; design: dose 100 mg/kg, route oral; in short: as §3
[13] = Drug uptake in CSF of C57BL/6N mouse at 100 mg/kg, po after 1 hr; format: ADME, organism-based, Cerebrospinal fluid; design: dose 100 mg/kg, route oral; settings: read-out: Drug uptake; in short: as §3

| Compound | Ki (Orexin receptor type 2) [nM] | Ki [1] [nM] | Ratio [2] | solubility at 0.25 h [3] [µM] | further results |
| --- | --- | --- | --- | --- | --- |
| COCc1ccc(OC[C@@]2(c3ccccc3)C[C@H]2C(=O)Nc2ccccn2)cc1OC | 3340 | 772 |  |  |  |
| COc1ccc(OC[C@@]2(c3ccccc3)C[C@H]2C(=O)Nc2cccnc2)cc1OC | 51 | 206 | 3.4 |  |  |
| COc1ccc(OC[C@@]2(c3ccccc3)C[C@H]2C(=O)Nc2cc(C#N)ccn2)cc1OC | 34 | 103 | 1 | 10 (≈ 4.29 µg/mL) |  |
| COc1ccc(OC[C@@]2(c3ccccc3)C[C@H]2C(=O)N(C)c2ccccc2)cc1OC | 4680 | 7540 |  |  |  |
| COc1ccc(OC[C@@]2(c3ccccc3)C[C@H]2C(=O)c2ccccc2)cc1OC | 8650 | > 10000 |  |  |  |
| COc1ccc(OC[C@@]2(c3ccccc3)C[C@H]2C(=O)Nc2ccccn2)cc1OC | 36 | 1070 | 0.9 | 32 (≈ 12.9 µg/mL) |  |
| COc1ccc(OC[C@@]2(c3ccccc3)C[C@H]2C(=O)Nc2cc(C)on2)cc1OC | 28 | 505 |  | < 1 |  |
| COc1ccc([C@]2(COc3ccccc3)C[C@H]2C(=O)Nc2ccccn2)cc1OC | 129 | > 10000 |  |  |  |
| COc1ccc(OC[C@@]2(c3ccccc3)C[C@H]2C(=O)Nc2ccccn2)cc1 | 588 | 5540 |  |  |  |
| COc1ccc(OC[C@@]2(c3ccccc3)C[C@H]2C(=O)NC2CCCCC2)cc1OC | 7850 | 2990 |  |  |  |
| COc1ccc(OC[C@@]2(c3ccccc3)C[C@H]2C(=O)Nc2nc(C)cs2)cc1OC | 14 | 832 | 1.5 | 11 (≈ 4.67 µg/mL) |  |
| COc1ccc(OC[C@@]2(c3ccccc3)C[C@H]2C(=O)Cc2ccccc2)cc1OC | > 10000 | > 10000 |  |  |  |
| COc1ccc(OC[C@@]2(c3ccccc3)C[C@H]2C(=O)Nc2ccncc2)cc1OC | 85 | 1420 | 4.9 |  |  |
| COc1ccc(OC[C@@]2(c3ccccc3)C[C@H]2C(=O)Nc2ncc(C)s2)cc1OC | 35 | 291 | 2.4 | < 1 |  |
| COc1ccc(OCC2(c3ccccc3)CC2C(=O)Nc2ccc(C#N)cn2)cc1OC (single isomer, unassigned; (-)) [listing 1 of 2 here] |  |  |  |  | Activity (Mus musculus [4]): inactive; Activity (Mus musculus [5]): Dose-dependent effect; Activity (Mus musculus [6]): Active; Activity (Mus musculus [7]): Dose-dependent effect |
| Cc1ccc(-c2nc3ccc(C)cn3c2CC(=O)N(C)C)cc1 |  |  |  |  | Activity (Mus musculus [8]): Active; Activity (Mus musculus [9]): Active |
| COc1ccc(OC[C@@]2(c3ccccc3)C[C@H]2C(=O)Nc2ccccc2)cc1OC | 7.2 | 7.2 | 0.6 | 2 (≈ 0.807 µg/mL) |  |
| COc1cccc(OC[C@@]2(c3ccccc3)C[C@H]2C(=O)Nc2ccccn2)c1 | 1330 | > 10000 |  |  |  |
| COCc1cc(OC[C@@]2(c3ccccc3)C[C@H]2C(=O)Nc2ccccn2)ccc1OC | 384 | 747 |  |  |  |
| COc1ccc(OC[C@@]2(c3ccccc3)C[C@H]2C(=O)N2CCCc3ccccc32)cc1OC | > 10000 | > 10000 |  |  |  |
| COc1ccc(OCC2(c3ccccc3)CC2C(=O)Nc2ccc(C#N)cn2)cc1OC (single isomer, unassigned; (+)) | > 2000 | > 2000 |  |  |  |
| O=C(Nc1ccccn1)[C@@H]1C[C@@]1(COc1ccccc1)c1ccccc1 | 967 | 6840 |  |  |  |
| COc1ccc(OCC2(c3ccccc3)CC2C(=O)Nc2ccc(C#N)cn2)cc1OC (single isomer, unassigned; (-)) [listing 2 of 2 here] | 5 | 106 | 1.1 | 15 (≈ 6.44 µg/mL) | concentration at 3 h [10]: 94 nM; concentration at 3 h [11]: 3740 nM; concentration at 1 h [12]: 9900 nM; concentration at 1 h [13]: 245 nM |
| COc1ccc(OC[C@@]2(c3ccccc3)C[C@H]2C(=O)Nc2ccc(C#N)cn2)cc1OC (racemic) | 14 | 123 | 1.1 | 22 (≈ 9.45 µg/mL) |  |
| COc1ccc(OC[C@@]2(c3ccccc3)C[C@H]2CNc2ccccc2)cc1OC | 4230 | 4160 |  |  |  |
| Cc1nc(C(=O)N2CCCC[C@H]2CNC(=O)c2cccc3occc23)c(-c2ccc(F)cc2)s1 [SB-649868] | 8.5 |  |  |  |  |
